# PGC1a Ac signal: compounds raising PGC1a acetylation signal, primary screen, PGC1a modulator project, cell-based, U2OS, AlphaScreen, signal-increasing mode | overnight | activation, % at 15.6 µM | hit rate 0.21% among 350,000;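 active = every replicate reaching activation of at least 50%, whatever the mean replicate activation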;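 also: hits raise the AlphaScreen acetylation signal above neutral controls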
#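 Incubation: overnight compound treatment, 37 °C. System: U2OS cells transduced with flag-tagged PGC1a and GCN5 acetyltransferase. Detection: AlphaScreen lysate read. Compound: single-point compound dosing.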
# An asterisk follows results filed as active. Not all results are given here.
SMILES,PGC1a Ac signal
CC(=O)Nc1ccc(NC(=O)CN(c2cccc([N+](=O)[O-])c2)S(C)(=O)=O)cc1,455.0*
Cc1ccc(-c2ccc(C3[C@@H]4CN(C(=O)Nc5ccc(C(F)(F)F)cc5)C[C@H]3N4)cc2)cc1 (stereo partly specified),-69.7
O=C(NCc1cccc(Cl)c1)c1ccc(-n2ccnc2)c2ccoc12,51.6*
COc1ccc(OC)c(C(=O)/C=C/c2ccccc2C(F)(F)F)c1,-46.2
COc1ccc(-c2ccc(C3[C@@H]4CN(C(=O)Nc5cccc(F)c5)C[C@H]3N4)cc2)cc1 (stereo partly specified),64.3*
O=C1N(Cc2ccccc2)Cc2ccccc2[C@@H]2OC(c3ccc(OCCCO)cc3)=N[C@]12Cc1ccccc1,52.0*
Cc1ccccc1-c1ccc(C2[C@@H]3CN(C(=O)Nc4cccc(F)c4)C[C@H]2N3)cc1 (stereo partly specified),55.6*
COc1ccc(S(=O)(=O)Nc2ccccc2C)cc1C(=O)N1CCOCC1,-102.4
CN(C)c1ncnc2c1ccn2C1OC(CO)C(O)C1O (stereo unspecified),-52.5
CCCCC(=O)NCCc1cc2c(OC)ccc(OC)c2[nH]c1=O,-44.4
CCOc1ccc(NC(=O)CN2CCC(n3cnc4cc(F)ccc43)CC2)cc1,67.3*
COc1ccccc1Oc1ccc2c(c1)C(=O)N(c1ccc(C)cc1)C2=O,-103.7
O=c1[nH]cnc2c1ccn2C1OC(CO)C(O)C1O (stereo unspecified),138.1*
CCOCCn1c(N2CCN(c3ccccc3)CC2)nc2c1c(=O)n(C)c(=O)n2C,53.8*
NC(=S)N/N=C/c1cccc(O)c1O,75.9*
CCN(CC)S(=O)(=O)c1cccc(-c2nnc(SCc3ncc(-c4ccccc4)o3)n2C)c1,-43.2
Cc1cccc2cc(CN(Cc3nnnn3Cc3ccco3)C3CCCC3)c3nnnn3c12,55.5*
Cc1nc([N+](=O)[O-])c(Br)n1Cc1ccc(Cl)c(Cl)c1,89.8*
O=C(O)CSCC(=O)NCc1ccc(Cl)cc1Cl,-41.2
Cc1nn(CCCC(=O)O)c(C)c1[N+](=O)[O-],-42.5
CCC(=O)N[C@H]1CC[C@H](CC(=O)OC)O[C@H]1CO,-43.4
CCCCOc1ccc(CNC(=O)NS(=O)(=O)c2ccc(OCC(C)C)cc2)cc1,-48.9
COc1ccccc1OCCn1cc(/C=N/NC(=O)c2ccncc2)c2ccccc21,-49.6
Cc1ccc(NC(=O)COC(=O)COc2ccc(Cl)cc2)c([N+](=O)[O-])c1,-40.4
CCOc1ccc(/C=C/C(=O)Oc2ccccc2)cc1,154.0*
SMILES,PGC1a Ac signal
O=C(NCc1ccccc1)C1Cc2c(-c3ccc4c(c3)OCO4)ccnc2O1 (stereo unspecified),133.2*
COc1ccc(C2=NOC(C(=O)Nc3cccnc3)C2)cc1 (stereo unspecified),63.5*
COCCn1c(C)c(C)c2c(NCCc3ccccc3)ncnc21,-51.4
CCCCn1c(=NC(=O)c2cccnc2)c(C(=O)OCC)cc2c(=O)n3ccccc3nc21,115.1*
C/C=C/c1ccc2c(c1)O[C@@H](CN(C)C(=O)NC(C)C)[C@H](C)CN([C@H](C)CO)S2(=O)=O,-44.4
CCOC(=O)C1(CC2CCCCO2)CCN(C(=O)Nc2ccc(SC)cc2)CC1 (stereo unspecified),-55.7
CC(C)NC(=O)Nc1ccc2c(c1)C(=O)N([C@@H](C)CO)C[C@@H](C)[C@H](CN(C)C(=O)NC(C)C)OCCCC[C@@H](C)O2,-48.7
COc1ccc(NC(=O)/C(Cl)=C(/Cl)S(=O)(=O)Cc2ccccc2)cn1,-64.4
COc1ccc(C(=O)Nc2ccc3c4c(cccc24)CC3)cc1,-86.3
COC(=O)c1cccc(NC(=O)CSc2nnc(C)n2C)c1,-47.3
C[C@H]1CN([C@@H](C)CO)C(=O)c2cccc(NC(=O)c3ccncc3)c2O[C@H]1CN(C)C(=O)Nc1ccc2c(c1)OCO2,-42.1
C[C@@H]1CN([C@H](C)CO)C(=O)CCCn2nncc2CO[C@H]1CN(C)C(=O)Nc1cccc(F)c1,-56.8
O=C(Cn1cc(C(=O)c2cccs2)c2ccccc21)NCC1CCCO1 (stereo unspecified),85.7*
Cc1ccc2nc(C)cc(OCC(=O)O)c2c1,59.0*
O=C(Nc1ccc(C(F)(F)F)cc1)N1C[C@@H]2N[C@H](C1)C2c1ccc(-c2cccc(F)c2)cc1 (stereo partly specified),-62.5
CSc1nc2c(c(=O)[nH]c(=O)n2C)n1Cc1ccccc1,-43.1
CO[C@@H]1CN(C)C(=O)c2ccc(NS(C)(=O)=O)cc2OC[C@@H](C)N(Cc2nccs2)C[C@@H]1C,-45.1
C[C@@H]1CCCCO[C@H](CN(C)C(=O)Cc2ccccc2)[C@H](C)CN([C@@H](C)CO)C(=O)c2cc(N(C)C)ccc2O1,-54.1
CSC1SCC2C(=O)N(C)C(C(C)C)C(=O)OCC(NC(=O)c3cnc4ccccc4n3)C(=O)NC(C)C(=O)N(C)C1C(=O)N(C)C(C(C)C)C(=O)OCC(NC(=O)c1cnc3ccccc3n1)C(=O)NC(C)C(=O)N2C (stereo unspecified),-39.2
N#Cc1c(-c2ccccc2)c(-c2ccccc2)nn(CC(=O)NNC(=O)Nc2ccc(Cl)cc2)c1=O,-40.0
Cc1ccc(S(=O)(=O)NC2=NCCCCC2)cc1,-46.4
CN(C)C(=O)C[C@H]1C[C@@H]2c3cc(NC(=O)C4CCOCC4)ccc3O[C@@H]2[C@H](CO)O1,-41.2
CC(C)N1CCc2c(sc(NC(=O)C3CCCCC3)c2C(N)=O)C1,-43.7
C=CCn1c(C)nnc1SCC(=O)NC1CC1,-50.2
CS(=O)(=O)Nc1ccc2c(c1)[C@@H]1C[C@H](CC(=O)N3CCc4ccccc4C3)O[C@@H](CO)[C@@H]1O2,-40.7
SMILES,PGC1a Ac signal
CN1CCN(C(=O)c2sc(=S)n(-c3ccccc3)c2N)CC1,-63.2
O=[N+]([O-])c1ccc(Oc2cccc(F)c2)c2ccncc12,-70.6
CC1(C)CC(=O)C2=C(C1)Nc1ccccc1N1C(=O)c3ccccc3C21 (stereo unspecified),57.9*
COc1ccc(C(=O)N/C(=C/c2cccs2)C(=O)NC(C)(C)C)cc1OC,-67.2
C=CC(=O)N1C/C(=C/c2ccccc2)C(=O)/C(=C\c2ccccc2)C1,-72.8
Cc1ccc(-c2csnn2)cc1,-50.6
Cc1cc2oc(=O)cc(CN3CCC(C)CC3)c2cc1C,-41.9
CN(C)C(=S)Nc1ccc(Br)c(Cl)c1,-52.2
O=C(C[C@H]1C[C@@H]2c3cc(NS(=O)(=O)c4ccc(F)cc4)ccc3O[C@@H]2[C@@H](CO)O1)N1CCc2ccccc2C1,-50.1
COc1ccc(OC)c(-n2c(-c3ccc(C)cc3)n[nH]c2=S)c1,69.8*
Cc1cc(Br)c(OCc2ccc(C(=O)N/N=C/c3ccc[nH]3)cc2)c(Br)c1,-86.7
O=C(O)CCC(NC(=S)Nc1ccccc1)C(=O)O (stereo unspecified),-73.1
CCCCSCCCNC(=O)c1cn(C)c2ccc(S(=O)(=O)N3CCCC3)cc2c1=O,-9.6
Cc1nc([N+](=O)[O-])c(Br)n1CC(=O)c1ccc(Br)cc1,-64.1
CC(=O)c1ccc(Nc2cc(C)nc3ccc(C)cc23)cc1,-40.0
